Key:
[1] = type: in vivo, patients with type 1 diabetes; conditions: s.c., arithmetic mean; n = 21 (lispro), n = 16 (RHI); serum insulin RIA
blood glucose = test: Postprandial glycemic response to a standardized liquid test meal; type: in vivo, patients with type 1 diabetes; conditions: first 4 h after study drug administration
How it was run: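 Single-blind crossover in adults with type 1 diabetes. Prandial insulin was withheld >8 h and basal insulin >12 h, and blood glucose was clamped to 100–120 mg/dL with IV glucose or insulin. After a 30-min baseline, staff gave an individually optimized SC abdominal insulin dose with or without hyaluronidase, then a liquid meal.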

[2] = Safety: adverse events, hypoglycemia; type: in vivo, patients with type 1 diabetes; conditions: for patients with hypoglycemia (adverse event): generally mild or occasionally moderate, safety population; for number of subjects administered glucose for the treatment of hypoglycemia: intravenous glucose (20%) at investigator's discretion when blood glucose <60 mg/dL or symptoms

Substance | fraction of insulin exposure >2 h after injection [1] [%] | fraction of total insulin exposure within the first hour following injection [1] [%] | total hyperglycemic excursions (area under the curve >140 mg/dL) (blood glucose) | patients with hypoglycemia (adverse event) [2] | number of subjects administered glucose for the treatment of hypoglycemia [2] | patients with mild injection-site erythema ([2]; in vivo)
insulin lispro | 22 | 39 | 526 min ⋅ mg^−1 ⋅ mL^−1 | 13 of 22 | 6 of 21 | 
regular human insulin [RHI] |  |  | 1,238 min ⋅ mg^−1 ⋅ mL^−1 | 16 of 21 | 12 of 21 | two

From PMC3041204 (Diabetes Care, 2011)
